# Assay results published in ChEMBL document CHEMBL1142242, “Indanylacetic acid derivatives carrying 4-thiazolyl-phenoxy tail groups, a new class of potent PPAR alpha/gamma/delta pan agonists: synthesis, structure-activity relationship, and in vivo efficacy” (J Med Chem, 2007).
# What was measured:
# [1] = biological target: T1, Peroxisome proliferator-activated receptor gamma (Mus musculus, UniProt P37238); experiment: Agonist activity at PPAR gamma in mouse 3T3L1 cells assessed as increase in insulin receptor by IRBA; assay type: functional, cell-based, 3T3-L1
# T1 sequence (P37238 whole entry): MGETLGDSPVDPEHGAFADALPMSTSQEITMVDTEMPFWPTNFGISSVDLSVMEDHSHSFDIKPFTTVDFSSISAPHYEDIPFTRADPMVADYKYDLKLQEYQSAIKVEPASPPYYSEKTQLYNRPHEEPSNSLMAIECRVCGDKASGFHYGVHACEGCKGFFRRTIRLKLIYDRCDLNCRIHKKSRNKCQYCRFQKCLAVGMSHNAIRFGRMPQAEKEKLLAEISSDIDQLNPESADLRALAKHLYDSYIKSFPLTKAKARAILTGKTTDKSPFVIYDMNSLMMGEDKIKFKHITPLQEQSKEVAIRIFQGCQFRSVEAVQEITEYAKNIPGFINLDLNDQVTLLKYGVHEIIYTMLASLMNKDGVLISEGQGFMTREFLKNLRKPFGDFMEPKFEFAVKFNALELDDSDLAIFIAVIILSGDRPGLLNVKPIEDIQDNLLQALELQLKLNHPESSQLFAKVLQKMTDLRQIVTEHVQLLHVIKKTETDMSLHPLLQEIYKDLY
# [2] = biological target: T2, Peroxisome proliferator-activated receptor delta (Homo sapiens, UniProt Q03181); experiment: Agonist activity at human PPAR delta by FRET assay; assay type: functional
# T2 sequence (Q03181 whole entry): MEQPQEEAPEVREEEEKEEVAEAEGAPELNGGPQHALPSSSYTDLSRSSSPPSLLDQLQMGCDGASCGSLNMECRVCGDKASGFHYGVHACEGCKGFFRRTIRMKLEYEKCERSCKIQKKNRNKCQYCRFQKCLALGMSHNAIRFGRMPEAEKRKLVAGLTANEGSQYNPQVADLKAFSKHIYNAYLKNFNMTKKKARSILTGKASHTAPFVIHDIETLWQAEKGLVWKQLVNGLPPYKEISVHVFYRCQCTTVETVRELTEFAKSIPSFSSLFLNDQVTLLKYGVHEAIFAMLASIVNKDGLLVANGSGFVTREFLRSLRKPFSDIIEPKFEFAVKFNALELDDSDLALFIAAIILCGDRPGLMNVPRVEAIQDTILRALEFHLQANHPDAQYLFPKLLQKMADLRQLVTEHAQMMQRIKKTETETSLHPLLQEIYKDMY
# [3] = biological target: T3, Peroxisome proliferator-activated receptor alpha (Homo sapiens, UniProt Q07869); experiment: Agonist activity at human PPAR alpha by FRET assay; assay type: functional
# T3 sequence (Q07869 whole entry): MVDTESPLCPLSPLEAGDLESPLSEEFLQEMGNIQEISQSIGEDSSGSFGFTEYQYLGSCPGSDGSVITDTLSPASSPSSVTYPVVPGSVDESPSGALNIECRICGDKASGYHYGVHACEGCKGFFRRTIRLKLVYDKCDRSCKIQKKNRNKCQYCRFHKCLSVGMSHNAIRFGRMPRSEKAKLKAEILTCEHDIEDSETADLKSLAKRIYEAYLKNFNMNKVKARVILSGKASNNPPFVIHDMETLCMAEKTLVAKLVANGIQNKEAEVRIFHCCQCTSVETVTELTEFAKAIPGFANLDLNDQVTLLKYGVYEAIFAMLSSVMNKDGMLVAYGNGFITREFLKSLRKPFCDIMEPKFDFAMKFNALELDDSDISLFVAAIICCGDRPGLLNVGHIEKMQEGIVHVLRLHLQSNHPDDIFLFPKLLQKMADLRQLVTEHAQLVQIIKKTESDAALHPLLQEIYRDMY
# Outline: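 Human PPARα ligand binding domain (GST-tagged) association with biotin-labeled co-activator CBP; Eu-labeled anti-GST antibody and streptavidin-APC; incubated 2 h at rt in buffer with or without compound; fluorescence read at 615 or 655 nm emission, 340 nm excitation.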
SMILES,EC50 [1],EC50 [2],EC50 [3]
CCCc1cc(-c2nc(CC(=O)O)cs2)ccc1OCCCOc1ccc2c(c1)CC[C@H]2CC(=O)O,27 nM,4.6 nM,2480 nM
CCc1ccc(OCCCOc2ccc3c(c2)CC[C@H]3CC(=O)O)cc1,6200 nM,8.9 nM,1980 nM
Cc1coc2cc(OCCCOc3ccc4c(c3)CC[C@H]4CC(=O)O)ccc12,1950 nM,8 nM,> 10000 nM
O=C(O)C[C@@H]1CCc2cc(OCCCOc3ccc4ncoc4c3)ccc21,> 10000 nM,130 nM,> 10000 nM
COc1csc(-c2ccc(OCCCOc3ccc4c(c3)CC[C@H]4CC(=O)O)c(OC)c2)n1,69 nM,3 nM,755 nM
Cc1cc(-c2nc(C(F)(F)F)ns2)ccc1OCCCOc1ccc2c(c1)CC[C@H]2CC(=O)O,158 nM,3.4 nM,520 nM
COc1cc(-c2nc3c(s2)CCCC3)ccc1OCCCOc1ccc2c(c1)CC[C@H]2CC(=O)O,84 nM,3.3 nM,44 nM
Cc1cccc(OCCCOc2ccc3c(c2)CC[C@H]3CC(=O)O)c1,8000 nM,56 nM,> 10000 nM
Cc1noc2cc(OCCCOc3ccc4c(c3)CC[C@H]4CC(=O)O)ccc12,3660 nM,16 nM,> 10000 nM
O=C(O)C[C@@H]1CCc2cc(OCCCOc3ccc(-c4cncnc4)cc3)ccc21,970 nM,11 nM,7280 nM
CCCc1cc(-c2nc(C)c(C(=O)N(C)C)s2)ccc1OCCCOc1ccc2c(c1)CC[C@H]2CC(=O)O,17 nM,4.4 nM,140 nM
O=C(O)C[C@@H]1CCc2cc(OCCCOc3ccc(OC(F)(F)F)cc3)ccc21,1020 nM,13 nM,6800 nM
COc1cc(-c2nc(C(F)(F)F)cs2)ccc1OCCCOc1ccc2c(c1)CC[C@H]2CC(=O)O,327 nM,2.9 nM,437 nM
COc1cc(-c2nc(C)c(C(C)=O)s2)ccc1OCCCOc1ccc2c(c1)CC[C@H]2CC(=O)O,49 nM,3.4 nM,560 nM
Cc1ccc(OCCCOc2ccc3c(c2)CC[C@H]3CC(=O)O)cc1C,> 10000 nM,67 nM,> 10000 nM
O=C(O)C[C@@H]1CCc2cc(OCCCOc3ccc4c(c3)ONC4(O)C(F)(F)F)ccc21 (stereo partly specified),5000 nM,67 nM,> 10000 nM
Cn1ccc2cc(OCCCOc3ccc4c(c3)CC[C@H]4CC(=O)O)ccc21,1030 nM,40 nM,6700 nM
COc1cc(-c2nc3c(s2)CCC3)ccc1OCCCOc1ccc2c(c1)CC[C@H]2CC(=O)O,116 nM,4.1 nM,53 nM
CCc1ccc(OCCCOc2ccc3c(c2)CC[C@H]3CC(=O)O)c(OC)c1,1650 nM,2.7 nM,700 nM
O=C(O)C[C@@H]1CCc2cc(OCCCOc3ccccc3)ccc21,> 10000 nM,44 nM,> 10000 nM
N#Cc1ccc(OCCCOc2ccc3c(c2)CC[C@H]3CC(=O)O)cc1,637 nM,7.3 nM,5700 nM
CCOc1cc(C)ccc1OCCCOc1ccc2c(c1)CC[C@H]2CC(=O)O,1240 nM,2.2 nM,> 10000 nM
O=C(O)C[C@@H]1CCc2cc(OCCCOc3ccc(-c4ccc(C(F)(F)F)cn4)cc3)ccc21,1800 nM,0.95 nM,2900 nM
Cc1cccc(-c2ccc(OCCCOc3ccc4c(c3)CC[C@H]4CC(=O)O)cc2)n1,550 nM,2.2 nM,5260 nM
O=C(O)C[C@@H]1CCc2cc(OCCCOc3ccc(-c4ccoc4)cc3)ccc21,4100 nM,3.8 nM,3270 nM
CCCc1cc(-c2nc(OC(C)C)cs2)ccc1OCCCOc1ccc2c(c1)CC[C@H]2CC(=O)O,45 nM,2.3 nM,47 nM

SMILES,EC50 [1],EC50 [2],EC50 [3]
CCCc1cc(-c2nc(CC)cs2)ccc1OCCCOc1ccc2c(c1)CC[C@H]2CC(=O)O,45 nM,11 nM,147 nM
CCOc1nc(-c2ccc(OCCCOc3ccc4c(c3)CC[C@H]4CC(=O)O)c(OC)c2)sc1CC,362 nM,5.4 nM,520 nM
CCOc1nc(-c2ccc(OCCCOc3ccc4c(c3)CC[C@H]4CC(=O)O)c(OC)c2)sc1C,177 nM,6 nM,150 nM
COc1cc(-c2nc3ccccc3s2)ccc1OCCCOc1ccc2c(c1)CC[C@H]2CC(=O)O,–,5.2 nM,526 nM
C=CCc1c(OCCCOc2ccc3c(c2)CC[C@H]3CC(=O)O)ccc2[nH]ccc12,3300 nM,18 nM,> 10000 nM
O=C(O)C[C@@H]1CCc2cc(OCCCOc3ccc4cc[nH]c4c3)ccc21,> 10000 nM,19 nM,> 10000 nM
CCCc1ccccc1OCCCOc1ccc2c(c1)CC[C@H]2CC(=O)O,1520 nM,2.4 nM,> 10000 nM
O=C(O)C[C@@H]1CCc2cc(OCCCOc3ccc4[nH]ccc4c3)ccc21,1800 nM,24 nM,> 10000 nM
O=C(O)C[C@@H]1CCc2cc(OCCCOc3ccc(-c4ccsc4)cc3)ccc21,650 nM,5.9 nM,> 10000 nM
COc1cc(-c2nc(C)c(C)s2)ccc1OCCCOc1ccc2c(c1)CC[C@H]2CC(=O)O,33 nM,4 nM,83 nM
CCCc1cc(C#N)ccc1OCCCOc1ccc2c(c1)CC[C@H]2CC(=O)O,570 nM,25 nM,3950 nM
O=C(O)C[C@@H]1CCc2cc(OCCCOc3ccc4cnoc4c3)ccc21,> 10000 nM,828 nM,> 10000 nM
COc1ccncc1-c1ccc(OCCCOc2ccc3c(c2)CC[C@H]3CC(=O)O)cc1,485 nM,43 nM,> 10000 nM
CCCc1cc(-c2nc(OCC)c(C)s2)ccc1OCCCOc1ccc2c(c1)CC[C@H]2CC(=O)O,34 nM,3.2 nM,61 nM
O=C(O)C[C@@H]1CCc2cc(OCCCOc3ccc(-c4ccccc4)cc3)ccc21,–,43 nM,> 10000 nM
CCCc1cc(-c2nccs2)ccc1OCCCOc1ccc2c(c1)CC[C@H]2CC(=O)O,48 nM,1.6 nM,111 nM
Cc1cc2cc(OCCCOc3ccc4c(c3)CC[C@H]4CC(=O)O)ccc2[nH]1,3650 nM,67 nM,> 10000 nM
COc1cccc(OCCCOc2ccc3c(c2)CC[C@H]3CC(=O)O)c1,–,117 nM,> 10000 nM
O=C(O)C[C@@H]1CCc2cc(OCCCOc3ccc(C(F)(F)F)cc3)ccc21,5580 nM,4.2 nM,1610 nM
CCCc1cc(-c2nc(CO)c(C(=O)O)s2)ccc1OCCCOc1ccc2c(c1)CC[C@H]2CC(=O)O,891 nM,12 nM,6490 nM
COc1cc(-c2nc(C)c(C(=O)N(C)C)s2)ccc1OCCCOc1ccc2c(c1)CC[C@H]2CC(=O)O,–,2.1 nM,803 nM
CC(=O)Nc1cc(-n2ccnn2)ccc1OCCCOc1ccc2c(c1)CC[C@H]2CC(=O)O,5600 nM,–,9200 nM
O=C(O)C[C@@H]1CCc2cc(OCCCOc3ccc(-n4cncn4)cc3)ccc21,–,–,> 10000 nM
COc1cc(-c2nccs2)ccc1OCCCOc1ccc2c(c1)CC[C@H]2CC(=O)O,374 nM,–,255 nM
CCCc1cc(C(F)(F)F)ccc1OCCCOc1ccc2c(c1)CC[C@H]2CC(=O)O,–,1.6 nM,1140 nM
CCCc1cc(Oc2ccccc2)ccc1OCCCOc1ccc2c(c1)CC[C@H]2CC(=O)O,–,1.9 nM,> 10000 nM
